Assay outcomes from PubChem.
TRPC4 potent = TRPC4 (mouse) allosteric potentiation; Q9QUQ5; HEK293 TRPC4beta/mu-opioid, DAMGO EC20, Fluo-4 Ca2+ flux; stronger effect = higher value; B-score at 10 µM; 310,000 tested, 0.42% active;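 active means B-score of calcium response area above 5 SD of library B-scores, with initial fluorescence ratio within 5 SD of library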
TRPC4 act = activators of mouse TRPC4 channel. B-score at 10 µM. HEK293 TRPC4beta/mu-opioid, Fluo4 calcium fluorescence; stronger effect = higher value. 310,000 tested, 0.49% active. AID 2237;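 active means B-score above 5 SD of library B-scores, and initial fluorescence ratio not above library mean plus 5 SD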;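 further: positive B-score marks a calcium rise read as TRPC4 activation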
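Test system: HEK293 cells stably co-expressing mouse TRPC4beta and mu-opioid receptor | Schedule: Fluo4 dye loading 45 min at room temperature, 110 s recording | Measured by: Kinetic Fluo4 calcium fluorescence, 5 s baseline at 1 Hz | Evaluation: B score of integrated ratio | Controls: Buffer (low) and maximal DAMGO (high)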
TRPC6 activator = activates the mouse TRPC6 cation channel; HEK293-TRPC6 membrane potential dye fluorescence; stronger effect = higher value; B-score at 10 µM; 310,000 tested, 0.13% active; AID 2550;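 active means B-score of the integrated fluorescence ratio above library mean plus 3 SD, and starting fluorescence ratio within library mean plus 5 SD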;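 further: higher score means more depolarization so channel activation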
Target sequence (Q61143 whole entry, looked up): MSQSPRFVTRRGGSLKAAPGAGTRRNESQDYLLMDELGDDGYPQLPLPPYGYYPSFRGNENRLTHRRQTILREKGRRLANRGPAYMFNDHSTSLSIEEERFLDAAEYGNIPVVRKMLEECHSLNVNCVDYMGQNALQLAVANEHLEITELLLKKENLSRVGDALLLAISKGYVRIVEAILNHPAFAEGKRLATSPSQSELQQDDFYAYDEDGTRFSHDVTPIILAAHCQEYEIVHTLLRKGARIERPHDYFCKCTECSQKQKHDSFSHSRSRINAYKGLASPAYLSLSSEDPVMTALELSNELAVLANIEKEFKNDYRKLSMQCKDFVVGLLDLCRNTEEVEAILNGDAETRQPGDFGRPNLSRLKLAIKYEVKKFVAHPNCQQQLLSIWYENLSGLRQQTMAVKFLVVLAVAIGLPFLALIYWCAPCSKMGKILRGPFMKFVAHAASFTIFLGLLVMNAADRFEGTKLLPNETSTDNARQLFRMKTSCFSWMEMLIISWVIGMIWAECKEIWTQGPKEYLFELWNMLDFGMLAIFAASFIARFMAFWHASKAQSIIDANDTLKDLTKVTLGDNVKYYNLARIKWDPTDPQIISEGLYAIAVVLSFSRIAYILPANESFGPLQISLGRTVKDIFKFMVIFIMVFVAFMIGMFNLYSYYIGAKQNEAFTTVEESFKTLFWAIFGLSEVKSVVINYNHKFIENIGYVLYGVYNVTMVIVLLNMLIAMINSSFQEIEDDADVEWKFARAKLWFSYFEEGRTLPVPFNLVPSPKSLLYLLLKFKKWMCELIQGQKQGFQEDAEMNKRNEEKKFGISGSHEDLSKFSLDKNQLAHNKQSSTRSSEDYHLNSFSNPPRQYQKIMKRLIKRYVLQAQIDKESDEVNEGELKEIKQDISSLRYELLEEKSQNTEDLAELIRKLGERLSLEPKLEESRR
TRPC4 block = inhibitors of mouse TRPC4 channel; Q9QUQ5; HEK293 TRPC4beta/mu-opioid, DAMGO-evoked Fluo4 calcium flux; stronger effect = lower value; B-score at 10 µM; 300,000 tested, 0.39% active;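 active means B-score over 3 SD under the library average, no early fluorescence shift, positive overall ratio signal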
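material = TRPC4beta/mu-opioid receptor HEK293 cell line | probe or stimulus = sequential submaximal and maximal DAMGO stimulation | compound dosing = one concentration per compound | measured by = Fluo4 Ca2+ flux fluorescence | evaluation = integrated fluorescence ratio relative to baseline, converted to per-well B score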
TRPC6 inh = blocks the mouse TRPC6 cation channel | Q61143 | HEK293-TRPC6, membrane potential dye, ACh-evoked depolarization; stronger effect = lower value | B-score at 10 µM | 310,000 tested, 1.1% active | AID 2553;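 active means B-score under library mean minus 3 SD, initial fluorescence not abnormally high, positive integrated signal ratio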;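 further: B-score derived from integrated fluorescence ratio over the kinetic read; more negative B-score means stronger inhibition of depolarization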
Each line names hits and unclear results; the compound was inactive in the other large screens. This is a sample that favours compounds with a hit; in the whole collection about 2.3% have one here.

CS(=O)(=O)Nc1nc2n(n1)C(c1ccccc1)CC(c1ccccc1)N2 (stereo not given)	TRPC4 block -6
O=[N+]([O-])c1ccccc1CN1CCN(Cc2c[nH]c3ccccc23)CC1	TRPC4 block -7
CC1=C(C#N)c2nc(N)c(C#N)c(C)c2/C1=C\c1ccc(C)cc1	TRPC6 inh -6.4
CCN(CC(=O)Nc1c(F)cccc1F)C(=O)CSc1nnc(-c2ccco2)n1CC	none
COCC(C)OC(=O)C(C#N)c1nc2ccccc2nc1N1CCN(Cc2ccccc2)CC1 (stereo not given)	none
O=C1OCCN1c1c(-c2ccccc2)c(-c2cccs2)nc2c(-c3ccccc3)cccc12	none
CCN1C(=O)N(C)[C@@H](c2ccccc2)C(C(=O)OC)=C1C	none
CCn1c(N2CCN(S(=O)(=O)c3ccccc3C(F)(F)F)CC2)nc2ccccc21	TRPC4 act 119
COC(=O)CS(=O)(=O)c1nnc([C@H](Cc2ccccc2)NC(=O)OC(C)(C)C)o1	TRPC4 block -5
Cc1ccc(NC(=O)CSCC(=O)N(C)CC(=O)Nc2cccc3ccccc23)cc1	none
NC(N)=NC(=O)Cc1c(Cl)cccc1Cl	TRPC4 act 46
CCN(CC)S(=O)(=O)c1ccc(N2CCOCC2)c(NC(=O)C2CC2)c1	none
COC(=O)c1ccc(Oc2nc(NC(C)(C)C)nc(N3CCOCC3)n2)cc1	none
CCCNC(=O)c1ccc(N2CCC3(CC2)CC(c2cccc(Br)c2)=NO3)c(NC(=O)c2ccc(Cl)c([N+](=O)[O-])c2)c1	none
Cc1ccc(CNc2ccc3c(c2)ncn3C(C)C)cc1	TRPC4 act 45
Cc1ccccc1CN1N=C(/C=C/c2ccccc2)CCC1=O	TRPC4 potent 14
COC(=O)c1ccc(S(=O)(=O)NC(C)(C)C)n1C	none
c1ccc(COc2cccc(CNCc3ccccn3)c2)cc1	none
CCN1C(=O)/C(=C\N2CCCc3ccccc32)SC1=S	TRPC4 potent 20
Clc1ccc(OCCCN2CCCCC2)c(Br)c1	none
c1ccc(CC2CCN(C3=Nc4cccc5cccc3c45)CC2)cc1	TRPC6 inh -6.1
CN(Cc1ccccc1)C(=O)c1cn(C)c2ccc(S(=O)(=O)N3CCCC3)cc2c1=O	TRPC4 potent 12
CC(=O)N1CCCc2cc(S(=O)(=O)N3CCN(C4CCCCC4)CC3)ccc21	TRPC4 act 57
CCN(CC(=O)Nc1c(F)cccc1F)C(=O)c1ccc(COc2ccccc2)o1	none
Cc1ccc(-c2c[n+](Cc3ccc(Cl)cc3)c3n2CCC3)cc1	none
Cc1cccc(CN2CCCC(C(=O)Nc3ccccc3Oc3cccnc3)C2)c1 (stereo not given)	TRPC4 block -6
CN(C(=O)COC(=O)/C=C/c1ccc(C(F)(F)F)cc1)c1c(N)n(Cc2ccccc2)c(=O)[nH]c1=O	none
CCOC(=O)N1CCC(NC(=O)c2cn(-c3ccc(OC)cc3)c(=O)c3ccccc23)CC1	none
CC1CCCN(S(=O)(=O)c2ccc(NC(=O)C3CCN(C(=O)c4ccco4)CC3)cc2)C1 (stereo not given)	TRPC4 act 60
CCc1cc(C(=O)NC2CCCN(Cc3ccccc3F)C2)n(C)n1 (stereo not given)	none
CCn1c2ccccc2c2cc(CNCc3ccc(OC)cc3OC)ccc21	TRPC4 act 66
O=C(CN1CCCCCC1)N1c2ccccc2Sc2ccccc21	TRPC4 block -7
O=C(COc1ccc(Br)cc1Cl)c1ccc[nH]1	TRPC4 block -6
COc1ccc(OCCNC(=O)C(c2ccccc2)c2ccccc2)cc1	none
Cc1ccc(Cn2c(=N)c(C(=O)NCC3CCCO3)cc3c(=O)n4cccc(C)c4nc32)cc1 (stereo not given)	none
O=C1/C(=C/c2cccs2)CCC/C1=C\c1cccs1	none
Cn1c(=O)[nH]c(=O)c2cc(C(=O)c3cc(F)ccc3O)cnc21	none
CCN(CC)S(=O)(=O)c1ccc(NC(=O)Cn2c(=O)oc3ccccc32)cc1	TRPC4 block -6
CC1=NN(c2ccccc2)C(=O)/C1=C/c1ccc(Cl)cc1	TRPC4 potent 10
COc1cc(C2c3c(-c4ccccc4)n[nH]c3C(=O)N2c2ccccc2)ccc1O (stereo not given)	TRPC4 potent 14
O=C(NC(=S)NCC1CCCO1)c1ccc([N+](=O)[O-])cc1 (stereo not given)	none
O=C(O)c1ccc(N=N/C(=N\Nc2ccc(C(=O)O)cc2)c2ccccc2)cc1	none
CC1(c2ccccc2)O[C@@H]2C[C@H]3[C@@H]4CCC5=CC(=O)C=C[C@]5(C)[C@@]4(F)[C@@H](O)C[C@]3(C)[C@]2(C(=O)CO)O1 (stereo not given in full)	TRPC4 potent 12
FC(F)(F)c1cc(-c2ccccc2)nc(N2CCCCCC2)n1	none
COc1ccc(N2C(=O)C3CCCN3C2c2ccc(C)o2)cc1Cl (stereo not given)	none
C=CCOc1ccc(CN(C)Cc2nc3cc(C(F)(F)F)ccc3c(=O)[nH]2)cc1	TRPC4 potent 15
O=C1CCCc2nc(N3CCN(C(c4ccccc4)c4ccccc4)CC3)ncc21	TRPC4 act 43
O=C(C1CCCN(Cc2ccccc2F)C1)N1CCCCC1 (stereo not given)	none
Cc1ccn2c(-c3csc(NCc4ccco4)n3)c(C)nc2c1	TRPC4 block -6
COc1ccc(C(=O)NNC(=O)c2ccc(C(C)(C)C)cc2)cc1	none
Cc1ccc(CN(C(=O)Cc2cccs2)C(C(=O)NC2CCCC2)c2ccncc2)cc1 (stereo not given)	none
O=C(c1ccccc1F)N1CCN(c2ccc([N+](=O)[O-])cc2-n2cccc2)CC1	TRPC4 potent 18
CN(Cc1ccccc1F)C(=O)c1ccc2c(=O)n3c(nc2c1)CCC3	none
Cc1cc(NC(=O)Cn2c(=O)n(CCCCC(=O)NC3CCN(Cc4ccccc4)CC3)c(=O)c3ccccc32)n[nH]1	TRPC4 potent 11
C=CCNCc1cccn1-c1sc2c(c1C#N)CCCC2	none
COCCn1c(SCc2ccc(OC)c(F)c2)nc2ccccc2c1=O	TRPC4 block -7
Cc1ccc(NS(=O)(=O)c2ccc(C(=O)N3CC(C)CC(C)C3)cc2)cc1 (stereo not given)	TRPC4 act 104
O=C(CCN1C(=O)c2ccc(Br)cc2C1=O)NC1CCCCC1	none
CCN(CC)CCN(Cc1cc2ccc(C)cc2[nH]c1=O)C(=S)Nc1ccccc1C(=O)OC	TRPC4 block -6
CCc1nc2cccnc2n1-c1ccc(CC(=O)O)cc1	none
Cc1cc(N2CCN(S(=O)(=O)c3ccc(Cl)c(Cl)c3)CC2)c2ccccc2n1	none
CN(C)c1ccc(NC(=S)N2CCN(c3ncc(C(F)(F)F)cc3Cl)CC2)cc1	TRPC4 act 127
Cc1ccc(NC(=O)c2cccs2)cc1	TRPC4 act 77, TRPC4 block -6
